Experiments:
[1] = folding enthalpy; higher = less favourable; fluorescence melt of hairpins on a sequencing array, two-state fit; settings: sodium 0.088 M
In short: (§1)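 Hairpins were imaged by Cy3 fluorescence on a sequenced MiSeq flow cell with annealed Cy3 and quencher oligos, in 50 mM Na-HEPES pH 8.0, 25 mM NaCl, in 2.5 °C steps up to 60 °C. Bootstrapped two-state fits of normalised signals gave melting temperature and folding enthalpy. Four replicates were combined by inverse variance, and fitted temperatures were raised by 9.35 °C to match UV melts.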

[2] = melting temperature; fluorescence melt of hairpins on a sequencing array, two-state fit, raised by 9.35 °C to match UV melts; settings: sodium 0.088 M
In short: as §1

Sequence	folding enthalpy [1]	Tm [2]
GCAACTGGAAACGGTTGC (((((.(....).)))))	-45.2 kcal/mol	54.2 °C
GCAAGACGAAAGTCGTGC (((.(((....))).)))	-32.2 kcal/mol	61.1 °C
GCAAGAGGAAACTTTTGC ((((.((....)).))))	-26 kcal/mol	39 °C
GCAAGCGAAAGCTATTGC ((((((....)))..)))	-17.5 kcal/mol	42.8 °C
GCAAGCGAAAGCTCATGC ((((((....)))..)))	-12.5 kcal/mol	35.2 °C
GCAAGCGAAAGCTGATGC ((((((....)))..)))	-16.3 kcal/mol	45.7 °C
GCAAGCGAAAGCTGCTGC ((((((....)))..)))	-19.5 kcal/mol	67.2 °C
GCAAGCGAAAGCTTATGC ((((((....)))..)))	-14.7 kcal/mol	39.8 °C
GCAAGCGAAAGCTTCTGC ((((((....)))..)))	-11.5 kcal/mol	42.1 °C
GCAAGCGAAAGCTTGTGC ((((((....)))..)))	-16.9 kcal/mol	66.7 °C
GCAAGGCGAAAGCAGTGC (((..((....))..)))	-16.8 kcal/mol	50.9 °C
GCAAGGCGAAAGCCCTGC (((.(((....))).)))	-31.3 kcal/mol	50.7 °C
GCAAGGCGAAAGCCTCGC ((.((((....)))).))	-18.4 kcal/mol	59.3 °C
GCAAGGCGAAAGCCTGGC ((.((((....)))).))	-23.1 kcal/mol	68.9 °C
GCAAGGCGAAAGCTCTGC (((..((....))..)))	-21.5 kcal/mol	43.7 °C
GCAAGGCGAAAGCTGTGC (((..((....))..)))	-18.1 kcal/mol	52.8 °C
GCAAGGCGAAAGCTTGGC ((.(.((....)).).))	-17.9 kcal/mol	44 °C
GCAAGGGGAAACCCTCAC (..((((....))))..)	-9.15 kcal/mol	25.2 °C
GCAAGGGGAAACCTTTGC ((((.((....)).))))	-30.8 kcal/mol	47.6 °C

Sequence	folding enthalpy [1]	Tm [2]
GCAAGGGGAAACTCTTGC (((((.(....).)))))	-45.3 kcal/mol	50.1 °C
GCAAGTCGAAAGACATGC (((.(((....))).)))	-29.1 kcal/mol	52.7 °C
GCAAGTGGAAACACTCGC ((.((((....)))).))	-25.4 kcal/mol	44.3 °C
GCAAGTGGAAACACTTAC (.(((((....))))).)	-18.7 kcal/mol	34.6 °C
GCAATACGAAAGTAATGC (((.(((....))).)))	-37.4 kcal/mol	47.4 °C
GCAATACGAAAGTACTGC (((.(((....))).)))	-31.3 kcal/mol	43.9 °C
GCAATAGGAAACTATCGC ((.((((....)))).))	-18.6 kcal/mol	33.9 °C
GCAATAGGAAACTATTGC (((((((....)))))))	-45.8 kcal/mol	56 °C
GCAATAGGAAACTGTTGC ((((.((....)).))))	-33 kcal/mol	47.4 °C
GCAATATCGAAAGATTGC (((..(((....))))))	-25.5 kcal/mol	39.5 °C
GCAATCCCGAAAGGGTGC (((..(((....))))))	-19.1 kcal/mol	46.6 °C
GCAATCGAAAGATATTGC ((((((....)))..)))	-18.7 kcal/mol	35.5 °C
GCAATCGAAAGATGATGC ((((((....)))..)))	-18.6 kcal/mol	32.5 °C
GCAATCGAAAGATGTGC ((((((....))).)))	-25.5 kcal/mol	39.5 °C
GCAATCGAAAGATGTTGC ((((((....)))..)))	-15.9 kcal/mol	34.6 °C
GCAATCGAAAGATTATGC ((((((....)))..)))	-17.5 kcal/mol	32.8 °C
GCAATGACGAAAGTCTGC (((..(((....))))))	-19.4 kcal/mol	42 °C
GCAATGCGAAAGCAAAGC ((..(((....)))..))	-14.6 kcal/mol	38 °C

Source: the array DNA melting data of Ke et al. (doi:10.1101/2024.01.08.574731)
